One assay concerns the target EGFR^L858R/T790M (Homo sapiens, UniProt P00533, L858R/T790M). The assay can be described thus: EGFR kinase inhibition by ELISA, L858R/T790M. In kind it is biochemical. The following applies: EGFR^L858R/T790M versus EGFR^WT, kinase assay.
Assay [1] relates to A549 cells. The assay can be described thus: AO/EB fluorescent staining, morphology of apoptotic cells. In kind it is cell-based. The following applies: A549 cells, 1, 5 or 10 μM, 48 h. The gist of the method: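 A549 cells seeded in 6-well plates at 3.6 × 10^5/mL and grown 24 h, then exposed to test compound for a further 48 h; untreated A549 cells served as control. Cells were stained for a few min with AO/EB dual fluorescent solution, then viewed and photographed by forward fluorescence microscopy for apoptotic morphology.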

For assay [2], the system named is A549 cells. The assay can be described thus: Wound healing. In kind it is cell-based. To be noted: 5 or 10 μM, 0, 24 and 48 h. In a few lines:
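Wound-healing format with A549 cells at 3.6 × 10^5/well, exposed to test compound and imaged at 0, 24 and 48 h. Cell migration into the wound was assessed by microscopy and photography.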

In assay [3] the test system is H1975 cells. The assay can be described thus: Apoptosis by flow cytometry, Annexin V/PI double staining. To be noted: H1975, 10 μM, 48 h; total apoptotic cells (Q2 + Q3). Type of assay: cell-based. The gist of the method:
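H1975 cells in log growth seeded at 3 × 10^5/well, held 24 h at 37 °C, 5% CO2, then exposed to test compound at several concentrations for 48 h. Cells harvested by trypsin, PBS-washed, stained with Annexin V-APC for 30 min and then PI for 3 min at room temperature in the dark, diluted in saline and read at once by flow cytometry. Total apoptotic fraction taken as Q2 + Q3.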

Assay [4] concerns H1975 cells. The assay can be described thus: Cell cycle progression by flow cytometry. In kind it is cell-based. To be noted: 24 h. In a few lines:
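H1975 cells seeded at 3 × 10^5/well and cultured 24 h, then treated with test compound (0.2, 1.0, 5 μM) for 24 h at 37 °C. Cells PBS-washed, fixed overnight in ice-cold 70% ethanol, washed again and stained with PI for 30 min at room temperature in the dark. DNA content analysed by flow cytometry to give the G2/M fraction against an untreated control.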
On the technique in general: In flow cytometry, cells or beads pass a laser one at a time.

Chain of EGFR^L858R/T790M (P00533 25-1210 T790M/L858R): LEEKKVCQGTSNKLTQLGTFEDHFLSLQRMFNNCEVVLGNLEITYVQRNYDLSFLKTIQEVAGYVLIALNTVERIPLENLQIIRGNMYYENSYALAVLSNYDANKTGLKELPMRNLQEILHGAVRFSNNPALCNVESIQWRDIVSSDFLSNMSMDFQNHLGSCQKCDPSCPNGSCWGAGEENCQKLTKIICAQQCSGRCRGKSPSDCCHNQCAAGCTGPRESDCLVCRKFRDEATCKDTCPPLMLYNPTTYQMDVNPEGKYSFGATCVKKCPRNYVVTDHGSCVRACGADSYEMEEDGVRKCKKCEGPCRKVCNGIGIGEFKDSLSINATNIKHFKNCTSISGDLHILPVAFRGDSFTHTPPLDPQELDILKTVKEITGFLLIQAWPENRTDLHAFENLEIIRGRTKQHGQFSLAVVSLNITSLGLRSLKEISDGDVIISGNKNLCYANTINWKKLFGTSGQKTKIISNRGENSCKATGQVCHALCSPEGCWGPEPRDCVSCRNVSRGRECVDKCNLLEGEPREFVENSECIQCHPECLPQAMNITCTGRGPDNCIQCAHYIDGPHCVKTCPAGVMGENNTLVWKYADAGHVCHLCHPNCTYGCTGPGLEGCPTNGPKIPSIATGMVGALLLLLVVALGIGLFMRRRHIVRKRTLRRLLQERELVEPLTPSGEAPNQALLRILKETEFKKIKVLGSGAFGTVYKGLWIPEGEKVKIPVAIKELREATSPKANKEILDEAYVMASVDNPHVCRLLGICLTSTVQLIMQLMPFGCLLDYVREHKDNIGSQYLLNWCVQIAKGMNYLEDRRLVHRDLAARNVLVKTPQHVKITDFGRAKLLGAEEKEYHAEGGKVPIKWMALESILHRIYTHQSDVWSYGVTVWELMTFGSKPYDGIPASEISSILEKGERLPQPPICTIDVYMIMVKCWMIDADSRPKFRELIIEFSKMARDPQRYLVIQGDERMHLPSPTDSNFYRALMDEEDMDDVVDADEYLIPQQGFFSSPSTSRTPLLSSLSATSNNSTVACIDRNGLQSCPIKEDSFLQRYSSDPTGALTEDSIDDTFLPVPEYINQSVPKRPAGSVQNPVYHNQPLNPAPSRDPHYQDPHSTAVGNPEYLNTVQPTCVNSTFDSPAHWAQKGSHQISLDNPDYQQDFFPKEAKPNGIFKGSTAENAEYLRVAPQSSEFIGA

Take `C=C(Cl)C(=O)Nc1cc(Nc2nc(N3CCc4sccc4C3)c3sccc3n2)c(OC)cc1N(C)CCN(C)C` [Compound B1, 2-chloro-N-(5-((4–(6,7-dihydrothieno[3,2-c]pyridin-5(4H)-yl)thieno[3,2-d]pyrimidin-2-yl)amino)-2-((2-(dimethylamino)ethyl)(methyl)amino)-4-methoxyphenyl)acrylamide]: the “selectivity for EGFR^WT” value on EGFR^L858R/T790M is given as “more than 76 fold”. Moreover, the “apoptosis induction, cell morphology” value in the assay on A549 cells [1] is “induce apoptosis in A549 cells in a concentration-dependent manner”. In addition, in the assay on A549 cells [2], the wound healing entry is “wound healing was slower in the treated group than that in the blank control group”. In addition, the apoptosis rate in the assay with H1975 cells [3] stood at 22.1%. Also, the “percentage of G2/M-phase cells” value is reported as 24.41% with H1975 cells [4] (H1975, 0.2 μM); 27.68% with H1975 cells [4] (H1975, 1.0 μM); 31.47% in the assay with H1975 cells [4] (H1975, 5 μM).

For the compound `C=C(Cl)C(=O)Nc1cc(Nc2nc(Nc3cnn(C)c3)c3sccc3n2)c(OC)cc1N(C)CCN(C)C` [Compound B7, 2-chloro-N-(2-((2-(dimethylamino)ethyl)(methyl)amino)-4-methoxy-5-((4-((1-methyl-1H-pyrazol-4-yl)amino)thieno[3,2-d]pyrimidin-2-yl)amino)phenyl)acrylamide], the “selectivity for EGFR^WT” value at EGFR^L858R/T790M is recorded as “more than 16 fold”. In addition, the “apoptosis induction, cell morphology” value in the assay with A549 cells [1] is on record as “induce apoptosis in A549 cells in a concentration-dependent manner”. Also, the wound healing result in the assay with A549 cells [2] is “wound healing was slower in the treated group than that in the blank control group”.

Source of the values: article PMC10150624 (Journal of Enzyme Inhibition and Medicinal Chemistry, 2023).
